From ChEMBL document CHEMBL4513216, “Probing the Open Global Health Chemical Diversity Library for Multistage-Active Starting Points for Next-Generation Antimalarials” (ACS Infect Dis, 2020) come the findings set out here.

This series is described as follows: Toxicity liver stage against HepG2, at 10uM. It counts as cell-based. On the set-up: test concentration 10 uM, cell line HepG2-A16-CD81EGFP. To be noted: human, HepG2-A16-CD81EGFP cells; read-out: INHIBITION
The essentials: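 Uninfected HepG2-A16-CD81EGFP cells, 3 × 10^3 per well, 1536-well, plated on prespotted compound at 10 μM final, parasite-free screening media added to match infected plates; puromycin 10 μM positive, DMSO 0.5% negative; run in parallel with 48 h PbLuc assay at 37 °C, 5% CO2; viability by CellTiter-Glo luminescence, normalized to controls.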
For the molecule `CSc1ccc(C(=O)C2CCCN(C(=O)CCCn3cncn3)C2)cc1` (stereo unspecified), the cytotoxicity at 10 µM stood at 6.26%.

Take `CSc1ccc(C(=O)C2CCCN(C(=O)CCn3cncn3)C2)cc1` (stereo unspecified): the cytotoxicity at 10 µM was -12.2%.

Take `N#Cc1ccc(CN2C[C@@H]3OCC(=O)N[C@@H]3C2)cc1`: the cytotoxicity at 10 µM was -3.01%.

As for `CCOC(=O)COC1CCN(C(C)=O)CC(=O)N(C)c2ccccc21` (stereo unspecified), the cytotoxicity at 10 µM was determined as 7.45%.

On to `COCCNC(=O)c1cc(-n2cccc2)ccc1Cl`, for which the cytotoxicity at 10 µM is -3.45%.

`CC(C)[C@H](NC(=O)N1CCN(c2ccc(Cl)cc2)CC1)C(=O)NC1CC1`: the cytotoxicity at 10 µM was -7.39%.

Take `CC(=O)Nc1cccc2c1ccn2CC(=O)NC(C)C`: the cytotoxicity at 10 µM was -7.79%.

Turning to `CCCS(=O)(=O)c1ccc(N2CCN(c3ccccn3)CC2)nn1`, the cytotoxicity at 10 µM is -82.5%.

On to `CCN1C(=O)[C@]2(CC[C@@H]3CN(C(=O)Nc4ccc(F)cc4)C[C@@H]32)N=C1C`, for which the cytotoxicity at 10 µM was 3.22%.

On to `O=C1CC(c2cccnc2)c2c(c(C(=O)O)cn2-c2ccccc2)N1` (stereo unspecified), for which the cytotoxicity at 10 µM is 9.92%.

For `CCOC(=O)C1CCN(C(=O)Cn2ccc3cc(Br)ccc32)CC1`, the cytotoxicity at 10 µM was -8.23%.

With `COC(=O)CNC(=O)CSCc1nc(O)c2c(C)c(C)sc2n1`, the cytotoxicity at 10 µM came to 0.562%.

As for `c1ccc2c(N3CCOCC3)cnnc2c1`, the cytotoxicity at 10 µM was -6.06%.

Turning to `CCn1nc(C)c2ncnc(N(C)C)c21`, the cytotoxicity at 10 µM is 3.18%.

Turning to `CCc1noc(C2CCCCN2C(=O)c2ccoc2C)n1` (stereo unspecified), the cytotoxicity at 10 µM turned out to be 12.5%.

On to `O=C(O)[C@H]1OCC(=O)N(Cc2cccc(Cl)c2)[C@@H]1c1ccccc1`, for which the cytotoxicity at 10 µM worked out at 7.35%.

For `NC(=O)C1CN(C(=O)c2ccc(F)cc2)CCN1CCc1ccccc1` (stereo unspecified), the cytotoxicity at 10 µM is 2.77%.

Consider `O=C(O)c1ccccc1-c1ccc(CN2CCOCC2)cn1`, for which the cytotoxicity at 10 µM was -1.1%.

As for `O=C(O)c1ccccc1-c1cnc(Cn2c(=O)cc[nH]c2=O)s1`, the cytotoxicity at 10 µM was determined as 2.95%.

`CN(C)C(=O)CN1CCC2(CC1)C[C@@H](O)[C@H](c1ccccc1)NC2=O`: the cytotoxicity at 10 µM was -22.4%.

For `Cc1cccc2nc(C(=O)N3CCCC[C@]4(C)NC(=O)CC[C@H]34)cn12`, the cytotoxicity at 10 µM is -13.7%.

For the molecule `CCc1nnc(Nc2cccc(C3CCN(C(=O)CN(C)C)CC3)n2)s1`, the cytotoxicity at 10 µM is -39.1%.

For the molecule `O=C(O)C1(Cc2cc(-c3ccccc3F)no2)CCOCC1`, the cytotoxicity at 10 µM is -9.41%.

Take `COc1ccc(CN(Cc2cn(C)nc2C)CC2CCCO2)c(OC)c1` (stereo unspecified): the cytotoxicity at 10 µM is -7.3%.

For `COc1ncc(C(=O)N2CCC(c3nc(C)n4ccsc34)CC2)cn1`, the cytotoxicity at 10 µM was -17.4%.

For the molecule `CNc1ccc(CC2CCCN(C(=O)c3c(C)noc3C)C2)nn1` (stereo unspecified), the cytotoxicity at 10 µM is -5%.

As to `Cn1cncc1CN1CC[C@](C)(O)[C@@H](Oc2cccc(F)c2)C1`, the cytotoxicity at 10 µM was -8.49%.

In the case of `Cn1ccnc1CC1CCCN(C(=O)Cc2ccccc2)C1` (stereo unspecified), the cytotoxicity at 10 µM is -4.14%.

As to `COCCN1CCCC(c2nccnc2Nc2nc(C)cs2)C1` (stereo unspecified), the cytotoxicity at 10 µM is -7.16%.

On to `CCN(C(=O)Cc1ccc(NCc2ncc[nH]2)cc1)c1ccccc1`, for which the cytotoxicity at 10 µM is 6.43%.

As to `Cc1ccc(C(=O)N2CCCCC2CN(C)C)cc1` (stereo unspecified), the cytotoxicity at 10 µM is -9.98%.

Take `COCCn1c(C(=O)NCC(C)C(=O)O)cc2ccccc21` (stereo unspecified): the cytotoxicity at 10 µM came out at 2.64%.

For `NC(=O)N1CCCC(C(=O)NCCOc2ccc3c(c2)OCO3)C1` (stereo unspecified), the cytotoxicity at 10 µM is -102%.

Take `Cc1cc(C(=O)Nc2ccc(-c3nnc(N(C)C)o3)cc2)oc1C`: the cytotoxicity at 10 µM worked out at 0.11%.

`CCc1nccn1C1CCCN(C(=O)c2ccc(C(N)=O)cn2)C1` (stereo unspecified): the cytotoxicity at 10 µM was 1.89%.

Regarding `Cc1ccc(C(=O)N(C)Cc2csc(Br)c2)c(=O)[nH]1`, the cytotoxicity at 10 µM worked out at 15.3%.

Consider `Cc1cc(N2CCC(N(C)C(=O)c3cccs3)CC2)nc(C)n1`, for which the cytotoxicity at 10 µM stood at 6.74%.

For `NC(=O)c1ccc(CN2CCCC(N3CCCCCC3)C2)cc1` (stereo unspecified), the cytotoxicity at 10 µM was -6.46%.

With `N#Cc1cccnc1N1CCC(c2nc(C(F)(F)F)c[nH]2)CC1`, the cytotoxicity at 10 µM turned out to be 2.74%.

Turning to `CC(C)(C)NS(=O)(=O)c1ccccc1CNCc1ccccc1`, the cytotoxicity at 10 µM was 5.74%.

Take `CN1CCN(S(C)(=O)=O)c2ccc(F)cc21`: the cytotoxicity at 10 µM was -4.12%.

For the molecule `O=C(C[S+]([O-])Cc1cccc(C(F)(F)F)c1)NC1CCCC1` (stereo unspecified), the cytotoxicity at 10 µM came out at 7.72%.

As to `Cc1cc(SC(C)(C)C)ccc1NC(=O)CNC(N)=O`, the cytotoxicity at 10 µM turned out to be 7.94%.

In the case of `Cc1noc(CNC(=O)C(C)(C)NC(=O)OC(C)(C)C)n1`, the cytotoxicity at 10 µM turned out to be 13.9%.

Take `Cc1cc(NCc2cccc(C#N)c2)ccc1C(=O)N(C)C`: the cytotoxicity at 10 µM was determined as 7.06%.

`Cc1cc(C(=O)Nc2ccc(N3CCCC3)cn2)ccc1-n1cncn1`: the cytotoxicity at 10 µM was 19.8%.

For the molecule `CC(C)(NS(C)(=O)=O)c1nc(-c2ccncc2)no1`, the cytotoxicity at 10 µM amounted to 12.9%.

As to `Cc1nc(CN2C[C@@H]3CN(C(=O)c4ccncc4)C[C@@H]3C2)cs1`, the cytotoxicity at 10 µM was -108%.

Consider `COCC(=O)NCc1cc(=O)n2c(n1)CN(Cc1ccncc1)CCC2`, for which the cytotoxicity at 10 µM is -99.9%.

`CNC(=O)N1CC[C@@H]2CN(Cc3cccnc3)S(=O)(=O)[C@@H]2CC1`: the cytotoxicity at 10 µM turned out to be 4.4%.

`Cc1nsc(NC(=O)NC2(CN3CCCCC3)CCCCC2)n1`: the cytotoxicity at 10 µM is 10.6%.

On to `CC[C@@]1(O)CCN(C(=O)CCNC(=O)c2ccc(F)cc2)C[C@H]1O`, for which the cytotoxicity at 10 µM worked out at 0.0652%.

Take `CC(C)c1cc(NCC2(N3CCOCC3)CCCCC2)ncn1`: the cytotoxicity at 10 µM is -12.8%.

`COCCc1noc(-c2cn(Cc3ccc(OC)cc3)nn2)n1`: the cytotoxicity at 10 µM stood at 5.07%.

Take `CC(O)c1cn(CC2CCN(C(=O)CN3CCCC3=O)CC2)nn1` (stereo unspecified): the cytotoxicity at 10 µM is 2.31%.

Turning to `Cc1nonc1CN(C)Cc1c[nH]nc1-c1ccc(F)cc1F`, the cytotoxicity at 10 µM is 11.9%.

For `CCc1ccc(CN2CCOC(Cc3cccc(F)c3)C2)nc1` (stereo unspecified), the cytotoxicity at 10 µM was -2.33%.

For `CCn1c(C2CCCN(C(=O)c3ccc[nH]3)C2)nn(CCN(C)C)c1=O` (stereo unspecified), the cytotoxicity at 10 µM came out at 2.67%.

Consider `CCc1ncc(C(=O)NCCN2CCNC2=O)cn1`, for which the cytotoxicity at 10 µM came out at 0.069%.

`O=C(c1c[nH]c(=O)[nH]c1=O)N1CCCC(c2nccn2CC2CCC2)C1` (stereo unspecified): the cytotoxicity at 10 µM was -3.67%.

For the molecule `Cc1ccccc1C(C(=O)NCCn1cccc1)N(C)C` (stereo unspecified), the cytotoxicity at 10 µM was determined as 7.62%.

On to `CC(C)N1CCOC(CC(=O)N2CCCN(c3ccc(F)cc3)CC2)C1` (stereo unspecified), for which the cytotoxicity at 10 µM is -4.66%.

Turning to `CCc1ccc2nc(C)cc(C(=O)N[C@@H]3C[C@@H](CO)N(C)C3)c2c1`, the cytotoxicity at 10 µM came out at 2.35%.

As for `Cc1nc(N2CCCC2)nc(N2CCC(O)(C(=O)O)CC2)c1C`, the cytotoxicity at 10 µM was -5.62%.

Consider `N#Cc1cccc(N2CCC(CO)(CCCc3ccccc3)CC2)n1`, for which the cytotoxicity at 10 µM is -45.7%.

As for `CCn1c(C)nnc1SCCNc1cc(OC)ncn1`, the cytotoxicity at 10 µM was found to be 5.87%.

Consider `CN(C)CCCC(=O)NC1CC(C)(C)Cc2nc(C(C)(C)C)ncc21` (stereo unspecified), for which the cytotoxicity at 10 µM stood at 15.2%.

With `CCC(NC1CCCC1)c1ccc(S(C)(=O)=O)cc1` (stereo unspecified), the cytotoxicity at 10 µM is -3.37%.

Take `O=C(CN1CCOC1=O)N(Cc1ccccc1)Cc1nccs1`: the cytotoxicity at 10 µM was 0.84%.

Consider `Cc1nn(C)cc1-c1cc(C(F)F)n2nc(CCC(=O)O)nc2n1`, for which the cytotoxicity at 10 µM is -5.44%.

Consider `CCC(CC#N)n1ccc(C(F)(F)F)n1` (stereo unspecified), for which the cytotoxicity at 10 µM was -8.38%.

Take `CC(C)c1nccn1-c1cccc(C2CCCN2S(=O)(=O)N(C)C)n1` (stereo unspecified): the cytotoxicity at 10 µM came out at 4.26%.

Take `COc1ccc(C(=O)Nc2cc(CC(C)C)nn2C)cc1`: the cytotoxicity at 10 µM is -10.6%.

As to `Cc1cnn(C2CN(CC(=O)NCCc3ccsc3)C2)c1`, the cytotoxicity at 10 µM is -3.86%.

With `Cc1nc(C2CCCN2Cc2ccc(S(=O)(=O)N(C)C)o2)no1` (stereo unspecified), the cytotoxicity at 10 µM is -2.53%.

As to `Cc1ccc(OCCN2CCN(Cc3cnn(CCO)c3)CC2)cc1`, the cytotoxicity at 10 µM is -2.4%.

For `Cc1nc(C)n(C2CCCN(C(=O)c3ccc4[nH]nnc4c3)C2)n1` (stereo unspecified), the cytotoxicity at 10 µM is -13.9%.

As for `COc1cc(C(=O)NS(=O)(=O)c2cccc(C#N)c2)cc(OC)c1C`, the cytotoxicity at 10 µM is -5.02%.

For the molecule `O=C(c1ccccc1N1CCOCC1)N1CCCC(n2ccnc2)C1` (stereo unspecified), the cytotoxicity at 10 µM is -10.7%.

For `Cc1cnn(C2CCCN(C(=O)c3cn4ccccc4n3)C2)c1` (stereo unspecified), the cytotoxicity at 10 µM is -6.35%.

For the molecule `CNC(=O)CCCNCc1c(C(C)C)nn(C)c1N(C)C`, the cytotoxicity at 10 µM is -12.7%.

Consider `CCOc1ncccc1NC(=O)N1CCCCCC1`, for which the cytotoxicity at 10 µM was -6.36%.

Turning to `CC(=O)N(Cc1ncc(C(C)C)o1)C1CCN(Cc2ncc[nH]2)C1` (stereo unspecified), the cytotoxicity at 10 µM was -6.02%.

On to `Cc1nc(C)n(C2CCCN(C(=O)c3ccc(NC4CC4)nc3)C2)n1` (stereo unspecified), for which the cytotoxicity at 10 µM was -3.36%.

For the molecule `O=C(CCc1cscn1)N1CCCC(n2ccnc2)C1` (stereo unspecified), the cytotoxicity at 10 µM was -3.03%.

For the molecule `Cc1ccc(N2CCCC(NCC(=O)NCC3CC3)C2)nn1` (stereo unspecified), the cytotoxicity at 10 µM was -2.5%.

As to `COc1ccccc1CC1CCCN(CC(N)=O)C1` (stereo unspecified), the cytotoxicity at 10 µM was 5.68%.

`CC(C(=O)NCc1ccc(-n2cncn2)nc1)n1ccnc1` (stereo unspecified): the cytotoxicity at 10 µM is 0.409%.

As for `CCc1nnsc1C(=O)N1CCCN(Cc2cnn(C)c2)CC1`, the cytotoxicity at 10 µM was -2.26%.

`c1cnc2[nH]nc(C3CCN(Cc4ccsc4)CC3)c2c1`: the cytotoxicity at 10 µM is -27.3%.

On to `CN1CC(=O)N(c2cnn(C)c2)CC12CCN(Cc1ccccc1)C2` (stereo unspecified), for which the cytotoxicity at 10 µM was -7.24%.

On to `c1cncc(-c2noc(C3CN(Cc4cccs4)C3)n2)c1`, for which the cytotoxicity at 10 µM is -6.87%.

Regarding `c1ccc(CO[C@H]2CC[C@H]3[C@H]2OCCN3Cc2nccs2)nc1`, the cytotoxicity at 10 µM came out at 5.83%.

On to `COCCN1C[C@@H]2[C@@H](OC)CCN(Cc3ccco3)[C@@H]2C1`, for which the cytotoxicity at 10 µM was 2.37%.

As for `Cc1cnc(N2CC3(CCN(C(=O)c4cccnc4)C3)C2)nc1`, the cytotoxicity at 10 µM was determined as 2.55%.

As for `CN1CCNC(Cc2ccc(-c3ccncc3)cc2)C1=O` (stereo unspecified), the cytotoxicity at 10 µM was -25.8%.
